Assay results as given in ChEMBL document CHEMBL1828618, “Synthesis and biological activity of novel tiliroside derivants” (Eur J Med Chem, 2011).

Experiments:
HepG2 [1] = assay: Increase in glucose consumption in insulin-resistant human HepG2 cells after 24 hrs; format: functional, cell-based; details: HepG2, 24 h
Summary of the method: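 HepG2 grown in high-glucose DMEM with 10% FBS, then plated 24 h. Made insulin-resistant with 10^-7 M insulin for 36 h in serum-free, phenol red-free high-glucose DMEM. Washed, then exposed to test agents at several concentrations for 24 h. Medium glucose measured by kit. Consumption gain expressed as % over the insulin-resistant model group. EC50 derived.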

[2] = molecular target: AMP-activated protein kinase, AMPK (Homo sapiens) (UniProt P54646+O43741+P54619+Q9UGJ0+Q9Y478+Q13131+Q9UGI9); assay: Induction of AMPK phosphorylation in human HepG2 cells after 2 hrs by Western blot analysis; format: cell-based
Summary of the method: (§1)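 HepG2 in 12-well plates exposed to increasing doses for 2 h. Lysed on ice in RIPA buffer (pH 7.2) with phosphatase and protease inhibitors. Run on 7.5% SDS-PAGE and blotted to PVDF. Blocked 1 h in 5% BSA, primary antibodies overnight at 4 °C, secondary 1 h at room temperature. Chemiluminescent detection. Means ± SE of 3 independent experiments.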

HepG2 [3] = assay: Induction of ACC phosphorylation in human HepG2 cells after 2 hrs by Western blot analysis; format: cell-based; summary of the method: as §1
[4] = Inhibition of dephosphorylated glycogen phosphorylase

| Compound | EC50 (HepG2 [1]) [nM] | also measured |
| --- | --- | --- |
| COc1ccc(/C=C/C(=O)COc2c(-c3ccc(O)cc3)oc3cc(O)cc(O)c3c2=O)cc1Br | > 20000 |  |
| COc1cc(/C=C/C(=O)COc2c(-c3ccc(O)cc3)oc3cc(O)cc(O)c3c2=O)ccc1O | 6190 |  |
| O=C(/C=C/c1ccc(C(F)(F)F)cc1)COc1c(-c2ccc(O)cc2)oc2cc(O)cc(O)c2c1=O | > 20000 |  |
| CCCCOc1ccc(/C=C/C(=O)COc2c(-c3ccc(O)cc3)oc3cc(O)cc(O)c3c2=O)cc1 | > 20000 |  |
| O=C(/C=C/c1ccc(O)c(Cl)c1)COc1c(-c2ccc(O)cc2)oc2cc(O)cc(O)c2c1=O | 3560 |  |
| CN(C)C(=N)NC(=N)N [METFORMIN] | 270 |  |
| CCOc1ccc(/C=C/C(=O)COc2c(-c3ccc(O)cc3)oc3cc(O)cc(O)c3c2=O)cc1 | 42 |  |
| N#Cc1ccc(/C=C/C(=O)COc2c(-c3ccc(O)cc3)oc3cc(O)cc(O)c3c2=O)cc1 | 3 | Activity [2]: Dose-dependent effect; Activity (HepG2 [3]): Dose-dependent effect |
| CCCCCCCCOc1ccc(/C=C/C(=O)COc2c(-c3ccc(O)cc3)oc3cc(O)cc(O)c3c2=O)cc1 | > 20000 |  |
| O=C(/C=C/c1ccc(O)cc1)OC[C@H]1O[C@@H](Oc2c(-c3ccc(O)cc3)oc3cc(O)cc(O)c3c2=O)[C@H](O)[C@@H](O)[C@@H]1O [TILIROSIDE] | 155 |  |
| CSc1ccc(/C=C/C(=O)COc2c(-c3ccc(O)cc3)oc3cc(O)cc(O)c3c2=O)cc1 | > 20000 |  |
| O=C(/C=C/c1ccc(Br)cc1)COc1c(-c2ccc(O)cc2)oc2cc(O)cc(O)c2c1=O | 393 |  |
| CC(C)(C)c1ccc(/C=C/C(=O)COc2c(-c3ccc(O)cc3)oc3cc(O)cc(O)c3c2=O)cc1 | 13 |  |
| O=c1cc(-c2ccc(O)c(O)c2)oc2c(O)c(O)cc(O)c12 [HYPOLAETIN] |  | IC50 [4]: 15700 nM |
| O=c1cc(-c2ccc(O)c(O)c2)oc2cc(O)c(O)c(O)c12 [6-HYDROXYLUTEOLIN] |  | IC50 [4]: 11600 nM |
| COc1ccc(/C=C/C(=O)COc2c(-c3ccc(O)cc3)oc3cc(O)cc(O)c3c2=O)cc1 | 149 |  |
| COc1ccc(/C=C/C(=O)COc2c(-c3ccc(O)cc3)oc3cc(O)cc(O)c3c2=O)cc1O | 5070 |  |
| CC(C)c1ccc(/C=C/C(=O)COc2c(-c3ccc(O)cc3)oc3cc(O)cc(O)c3c2=O)cc1 | 15 |  |
| O=C(/C=C/c1ccc(F)cc1)COc1c(-c2ccc(O)cc2)oc2cc(O)cc(O)c2c1=O | 669 |  |
| COc1cc(/C=C/C(=O)COc2c(-c3ccc(O)cc3)oc3cc(O)cc(O)c3c2=O)ccc1OCc1ccccc1 | > 20000 |  |
| O=C(/C=C/c1ccc(OCc2ccccc2)cc1)COc1c(-c2ccc(O)cc2)oc2cc(O)cc(O)c2c1=O | 658 |  |
| O=C(/C=C/c1ccc(Cl)cc1)COc1c(-c2ccc(O)cc2)oc2cc(O)cc(O)c2c1=O | 1080 |  |
| O=C(/C=C/c1ccc(Cl)c(Cl)c1)COc1c(-c2ccc(O)cc2)oc2cc(O)cc(O)c2c1=O | 2590 |  |
| O=c1c(O)c(-c2ccc(O)c(O)c2)oc2cc(O)c(O)c(O)c12 [QUERCETAGETIN] |  | IC50 [4]: 9700 nM |
| CCCCCCOc1ccc(/C=C/C(=O)COc2c(-c3ccc(O)cc3)oc3cc(O)cc(O)c3c2=O)cc1 | > 20000 |  |
| O=C(/C=C/c1ccccc1)COc1c(-c2ccc(O)cc2)oc2cc(O)cc(O)c2c1=O | 473 |  |
| O=C(/C=C/c1ccc(O)cc1)COc1c(-c2ccc(O)cc2)oc2cc(O)cc(O)c2c1=O | 368 |  |
| Cc1ccc(/C=C/C(=O)COc2c(-c3ccc(O)cc3)oc3cc(O)cc(O)c3c2=O)cc1 | 10 |  |
